Measurements: ChEMBL document CHEMBL1140072, “Discovery of novel and cardioselective diltiazem-like calcium channel blockers via virtual screening” (J Med Chem, 2008)

What was measured:
[1] = Negative inotropic activity in guinea pig left atrium assessed as decrease in atrial tension at 5 uM relative to control; assay type: functional, Cavia porcellus, Cardiac atrium; design: scale not given: the % may be the effect or the level left
[2] = Negative chronotropic activity in guinea pig spontaneously beating right atrium assessed as decrease in atrial rate at 100 uM relative to control; assay type: functional, tissue-based, Cavia porcellus, Cardiac atrium; design: scale not given: the % may be the effect or the level left
[3] = Negative inotropic activity in guinea pig left atrium assessed as decrease in atrial tension relative to control; assay type: functional, tissue-based; conditions: Cavia porcellus, Cardiac atrium
Aorta [4] = test: Vasorelaxant activity in K+-depolarized guinea pig aorta assessed as inhibition of calcium-induced contraction at 100 uM; assay type: functional; conditions: Cavia porcellus
Ileum [5] = test: Vasorelaxant activity in K+-depolarized guinea pig ileum longitudinal smooth muscle assessed as inhibition of calcium-induced contraction at 100 uM; assay type: functional; conditions: Cavia porcellus
Ileum [6] = test: Vasorelaxant activity in K+-depolarized guinea pig ileum longitudinal smooth muscle assessed as inhibition of calcium-induced contraction; assay type: functional, tissue-based; conditions: Cavia porcellus
[7] = Negative inotropic activity in guinea pig left atrium assessed as decrease in atrial tension at 50 uM relative to control; assay type: functional, tissue-based, Cavia porcellus, Cardiac atrium; design: scale not given: the % may be the effect or the level left
Ileum [8] = test: Vasorelaxant activity in K+-depolarized guinea pig ileum longitudinal smooth muscle assessed as inhibition of calcium-induced contraction at 50 uM; assay type: functional; conditions: Cavia porcellus
[9] = Negative chronotropic activity in guinea pig spontaneously beating right atrium assessed as decrease in atrial rate at 100 uM relative to control; design: scale not given: the % may be the effect or the level left
Aorta [10] = test: Vasorelaxant activity in K+-depolarized guinea pig aorta assessed as inhibition of calcium-induced contraction at 50 uM; assay type: functional; conditions: Cavia porcellus
[11] = Negative inotropic activity in guinea pig left atrium assessed as decrease in atrial tension at 100 uM relative to control; assay type: functional, tissue-based, Cavia porcellus, Cardiac atrium; design: scale not given: the % may be the effect or the level left
Ileum [12] = test: Vasorelaxant activity in K+-depolarized guinea pig ileum longitudinal smooth muscle assessed as inhibition of calcium-induced contraction at 10 uM; assay type: functional; conditions: Cavia porcellus
[13] = Negative inotropic activity in guinea pig left atrium assessed as decrease in atrial tension at 1 uM relative to control; assay type: functional, Cavia porcellus, Cardiac atrium; design: scale not given: the % may be the effect or the level left
[14] = Negative chronotropic activity in guinea pig spontaneously beating right atrium assessed as decrease in atrial rate at 10 uM relative to control; assay type: functional, Cavia porcellus, Cardiac atrium; design: scale not given: the % may be the effect or the level left
[15] = Negative inotropic activity in guinea pig left atrium assessed as decrease in atrial tension at 10 uM relative to control; assay type: functional, Cavia porcellus, Cardiac atrium; design: scale not given: the % may be the effect or the level left
L-type calcium channel = L-type calcium channel (Rattus norvegicus, UniProt P22002+P27732+Q02485); test: Displacement of [3H]diltiazem from L-type calcium channel in Sprague-Dawley rat cardiac myocytes at 10 uM; assay type: cell-based; conditions: probe [3H]diltiazem, read-out: Activity
[16] = target: Voltage-gated L-type calcium channel (Rattus norvegicus, UniProt P22002+Q02485+P27732); test: Displacement of [3H]diltiazem from L-type calcium channel in Sprague-Dawley rat cardiac myocytes; assay type: cell-based
In short: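 Rat cardiomyocyte preparation. [3H]diltiazem at 5 nM is incubated with test compound at increasing concentrations from 0.1 nM to 100 µM. The readout is the inhibition of [3H]diltiazem binding to the benzothiazepine site.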

[17] = Dissociation constant, pKa of the compound; assay type: physicochemical
In short: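 pKa values are calculated in silico, not measured experimentally.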

[18] = Negative chronotropic activity in guinea pig spontaneously beating right atrium assessed as decrease in atrial rate at 5 uM relative to control; assay type: functional, Cavia porcellus, Cardiac atrium; design: scale not given: the % may be the effect or the level left
Ileum [19] = test: Vasorelaxant activity in K+-depolarized guinea pig ileum longitudinal smooth muscle assessed as inhibition of calcium-induced contraction at 1 uM; assay type: functional; conditions: Cavia porcellus

| SMILES | Activity [2] [%] | EC50 [3] [nM] | inhibition at 100 µM (Aorta [4]) [%] | inhibition at 100 µM (Ileum [5]) [%] | IC50 (Ileum [6]) [µM] | Activity [11] [%] | also measured |
| --- | --- | --- | --- | --- | --- | --- | --- |
| CN(C)CCNc1cc(-c2cccnc2)nc2ccccc12 | 4 | 300 | 5 | 72 | 20.3 |  | Activity [1]: 76% |
| O=S(=O)(c1ccc(Cl)cc1)N(C1CCNCC1)C1CC1 |  | 310 | 19 |  | 14.1 |  | Activity [7]: 76%; inhibition at 50 µM (Ileum [8]): 89%; Activity [9]: 64% |
| O=S(=O)(c1cccc2c(Cl)cccc12)N1CCCNCC1 |  | 430 |  |  |  | 98 | inhibition at 50 µM (Aorta [10]): 43%; inhibition at 10 µM (Ileum [12]): 40%; Activity [9]: 46% |
| CCO[C@]1(c2ccc(Br)cc2)SC=C(C)n2c1noc2=O |  | 70 | 11 | 3 |  |  | Activity [13]: 58%; Activity [14]: 16% |
| CCc1c(C)cc(C)cc1OC[C@@H](O)CNC(C)C | 40 | 3590 | 30 |  |  |  | Activity [7]: 76% |
| CCOc1ccc(NC(=O)CCN(CC)CC)cc1 | 30 | 1050 | 11 |  |  | 79 |  |
| CC(C)(CNC(=S)Nc1ccccc1)N1CCOCC1 | 10 | 730 | 20 | 76 | 16.5 | 94 |  |
| COc1ccccc1NC(=O)OCC1CCCCN1C (configuration not stated) | 17 | 970 | 10 | 73 | 18.4 | 87 |  |
| COc1ccc(Cl)cc1NC(=O)N1CCN(C)CC1 | 10 | 340 | 7 | 44 |  |  | Activity [7]: 67% |
| O=C(COc1ccccc1Cl)N1CCNCC1 | 3 | 520 | 1 |  |  |  | Activity [7]: 60% |
| CCN(CC)CCOc1ccc2ccc(=O)oc2c1 | 28 | 250 | 14 | 22 |  |  | Activity [15]: 67% |
| CN1CCN(S(=O)(=O)c2cccc3cccnc23)CC1 |  | 450 | 18 | 28 |  |  | inhibition at 10 µM (L-type calcium channel): 60%; Activity [15]: 84%; Activity [9]: 19% |
| CN(C)CCNC(=O)c1cc2ccccc2cc1O | 35 | 350 | 13 | 61 | 20.2 | 90 | Ki [16]: 0.45 µM |
| Cc1ccccc1CC(=O)c1ccc(O)c(CN(C)C)c1O |  | 840 | 4 |  |  |  | pKa [17]: 10.7; Activity [1]: 78%; Activity [9]: 48% |
| CN(Cc1ccccc1)Cc1ccnc(Br)c1O | 6 | 1110 | 2 |  | 3.28 | 70 | inhibition at 50 µM (Ileum [8]): 57% |
| COc1cc2c(cc1OC)[C@H]1CC(=O)[C@H]3CCC[C@H]3N1CC2 | 4 | 2170 | 3 |  |  | 64 |  |
| Cc1cc(C(C)(C)C)cc(C)c1NC(=O)CN1CCOCC1 | 29 | 840 | 26 |  |  |  | Activity [15]: 87% |
| CN(C)CCOC(c1ccc(Cl)cc1)c1ccccn1 (configuration not stated) [CARBINOXAMINE] | 48 | 250 | 28 |  | 9.34 | 76 | EC30 [3]: 0.48 µM; inhibition at 50 µM (Ileum [8]): 62%; Ki [16]: 1.08 µM |
| CC(C)NC[C@@H](O)COc1cccc2ccccc12 [DEXPROPRANOLOL] |  |  | 36 | 74 |  |  | Activity [7]: 92%; Activity [9]: 26% |
| COc1ccc([C@@H]2Sc3ccccc3N(CCN(C)C)C(=O)[C@@H]2OC(C)=O)cc1 [DILTIAZEM] |  | 790 | 88 |  | 0.11 |  | Activity [15]: 78%; Activity [18]: 94%; EC30 [3]: 0.07 µM; IC50 [3]: 2600 nM; inhibition at 1 µM (Ileum [19]): 98% |
| COc1ccc(CN(CCN(C)C)c2ccccn2)cc1 [PYRILAMINE] | 47 | 6260 | 23 |  |  | 81 |  |
